Values joined by “and” are separate entries in the source; they are usually repeats but may differ in a detail not shown here. Identical values can stand only once.
How the values were obtained:
[1] = In vivo hepatotoxicity assay; set-up: species or system Kunming mice; settings: mice
How it was run: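 Female Kunming mice (4–6 weeks) were randomised into three groups of three: vehicle control, or test compound or parent ansamycin at 10 mg kg−1. They were injected once daily for three consecutive days. Serum AST and ALT were then measured with spectrophotometric kits and reported in U L−1.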

HUVEC = assay: MTT cell growth inhibition assay, HUVEC; format: cell-based; settings: Homo sapiens, 72 h, read-out: IC50 HUVEC
How it was run: (§1)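 MTT assay. Seeding per well was 3 × 10^3 for cancer cells, 4 × 10^3 for HUVEC and 8 × 10^3 for HL7702. Test compound was added after adherence and incubated 72 h. MTT (5 mg mL−1 stock) was added for a further 4 h at 37 °C, formazan was dissolved in DMSO, and absorbance was read at 570 nm. Inhibition was calculated relative to controls, and IC50 is the concentration giving 50% growth inhibition.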

HL7702 = assay: MTT cell growth inhibition assay, HL7702; format: cell-based; settings: Homo sapiens, L02, 72 h, read-out: IC50 HL7702
How it was run: as §1

[2] = tested on: Hsp90 client proteins (Her2, AKT, CDK4) and Hsp70 in MDA-MB 231 cells; assay: Western blot assay of Hsp90 inhibition in cellular system; format: cell-based, human; settings: 0.5 μM
How it was run: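 MDA-MB 231 cells were treated with or without test compound over different time courses. Cells were lysed in ice-cold Tris-HCl (pH 7.4) buffer with Triton, EDTA/EGTA, phosphatase and protease inhibitors, then boiled 10 min in SDS loading buffer. Proteins were separated by 8–12% SDS-PAGE and transferred to PVDF. Membranes were blocked in 5% BSA in PBS-Tween for 1 h, incubated with primary antibodies overnight at 4 °C, and detected with peroxidase-conjugated anti-rabbit or anti-mouse secondary antibodies and ECL.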

SW480 = assay: MTT cell growth inhibition assay, SW480; format: cell-based; settings: Homo sapiens, SW480, 72 h, read-out: IC50 SW480
How it was run: as §1

HeLa = assay: MTT cell growth inhibition assay, HeLa; format: cell-based; settings: Homo sapiens, 72 h, read-out: IC50 HeLa
How it was run: as §1

HepG2 = assay: MTT cell growth inhibition assay, HepG2; format: cell-based; settings: Homo sapiens, HepG2, 72 h, read-out: IC50 HepG2
How it was run: as §1

BGC-823 = assay: MTT cell growth inhibition assay, BGC-823; format: cell-based; settings: Homo sapiens, BGC-823, 72 h, read-out: IC50 BGC-823
How it was run: as §1

A549 = assay: MTT cell growth inhibition assay, A549; format: cell-based; settings: Homo sapiens, A549, 72 h, read-out: IC50 A549
How it was run: as §1

A431 = assay: MTT cell growth inhibition assay, A431; format: cell-based; settings: Homo sapiens, A-431, 72 h, read-out: IC50 A431
How it was run: as §1

MDA-MB-231 = assay: MTT cell growth inhibition assay, MDA-MB-231; format: cell-based; settings: Homo sapiens, MDA-MB-231, 72 h, read-out: IC50 MDA-MB-231
How it was run: as §1

MDA-MB-231 xenograft = assay: In vivo antitumor assay, MDA-MB-231 xenograft model; set-up: species or system nude mice; settings: 10 mg kg^−1 via caudal vein every three days, 15 days
How it was run: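 Female athymic nude mice (6–7 weeks) first received 5 × 10^6 logarithmic-phase MDA-MB-231 cells s.c. in physiological saline. After two weeks, tumour fragments were implanted into the right flank. At a mean tumour volume of 100 mm3, mice were randomised (6 per group) and dosed 10 mg kg−1 via the tail vein every three days for 15 days. Vehicle was 5% glucose with 1% DMSO and 2% lecithin; a reference Hsp90 inhibitor served as positive control. Calipers were used every three days, with V = length × width²/2. TGI came from final tumour weights, and T/C from mean RTV (Vt/V0). Student's two-tailed t test was used, P < 0.05.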

[3] = 10 mg kg^−1, injected once a day for three days, blood serum

IC50 (SW480) | IC50 (HeLa) | IC50 (HepG2) | IC50 (BGC-823) | IC50 (A549) | IC50 (A431) | IC50 (MDA-MB-231) | Compound | ALT [1, 3] | AST [1, 3] | AST and ALT levels versus vehicle control group ([1]; 10 mg kg^−1, three days) | IC50 (HUVEC) | IC50 (HL7702) | levels of Hsp70 [2] | T/C (MDA-MB-231 xenograft; relative tumor volume) | TGI (MDA-MB-231 xenograft; tumor weight)
298 ± 34 nM | 731 ± 53 nM | 45 ± 7 nM | 40 ± 8 nM | 91 ± 7 nM | 45 ± 6 nM | 59 ± 13 nM | COC1=C2C[C@@H](C)C[C@H](OC)[C@H](O)[C@@H](C)/C=C(\C)[C@H](OC(N)=O)[C@@H](OC)/C=C\C=C(/C)C(=O)NC(=CC1=O)C2=O [GA, Geldanamycin] | 273.0 ± 25.3 U L^−1 | 317.2 ± 39.1 U L^−1 | significantly higher | 18 ± 3 nM | 133 ± 20 nM | markedly increased | – | –
614 ± 85 nM | 112 ± 18 nM | 82 ± 16 nM | 725 ± 99 nM | 87 ± 6 nM | 72 ± 4 nM | 324 ± 76 nM | C=CCNC1=C2C[C@@H](C)C[C@H](OC)[C@H](O)[C@@H](C)/C=C(\C)[C@H](OC(N)=O)[C@@H](OC)/C=C\C=C(/C)C(=O)NC(=CC1=O)C2=O [Compound 17-AAG, 17-allylamino-17-demethoxygeldanamycin] | – | – | – | 271 ± 38 nM | 105 ± 7 nM | markedly increased | 41.9% and 41.9 ± 11.3% | 55.1% and 55.1 ± 5.5%
